Article PMC10330775 (Experimental cell research, 2023)

Biological target: T1, RsTSPO WT (Cereibacter sphaeroides, UniProt Q9RFC8)
T1 sequence (Q9RFC8 1-158): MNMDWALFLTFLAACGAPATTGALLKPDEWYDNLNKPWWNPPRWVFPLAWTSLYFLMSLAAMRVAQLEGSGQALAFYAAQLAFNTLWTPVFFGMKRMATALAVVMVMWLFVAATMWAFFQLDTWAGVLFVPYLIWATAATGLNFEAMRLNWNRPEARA
Experiment: tryptophan fluorescence quenching titration, Hill fit
Type: binding
In short: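 Purified wild-type Rhodobacter sphaeroides TSPO, 2.5 uM in 20mM Tris pH 8.0, 150mM NaCl, 0.20% DM, 2mM TCEP, titrated at room temperature with increasing amounts of test compound in DMSO. Emission scanned 290–400 nm, excitation 285 nm. Ligand, buffer and solvent absorption/emission controls run. Kd from Hill-equation fit of the quenching curve.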

Kd: 172 ± 11 µM
Structure (SMILES): Nc1ccccc1C(=O)C[C@H](N)C(=O)O [Kynurenine]
